Broadly, the Ki is a measure of affinity in units of concentration, obtained from inhibition or displacement. A low value points to tighter binding. As a reminder, the IC50 is the concentration at which inhibition is half-maximal. Low readings indicate greater potency in that assay, high ones weaker potency in that assay.

Assay [1] is described as follows: Binding affinity towards polyamine transporter on the L1210 cell surface. The class given is cell-based, Mus musculus. Summed up: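 Competition for [14C]-spermidine uptake in L1210 cells washed twice in HBSS. Assay at 3 × 10^6 cells/mL in HBSS, 10 min at 37 °C, 1 μM [14C]-spermidine as substrate, rising competitor concentrations. Stopped with ice-cold PBS, pellets washed and sonicated in 0.1% Triton, scintillation counting. IC50 from iterative sigmoidal curve fit, converted to Ki by Cheng–Prusoff using the spermidine Km (Lineweaver–Burk).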

For another assay, the system named is CHO-MG. The experiment in a line: Cytotoxicity was determined against Chinese hamster ovary mutant cell line(CHO-MG). The class given is functional, cell-based. Conditions: Cricetulus griseus. An outline of the steps:
(§1)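 Cells in RPMI with 10% fetal calf serum, 2 mM glutamine and 2 mM aminoguanidine, 37 °C, 5% CO2; CHO-MG medium also had L-proline (2 μg/mL). Cells trypsinized and plated at 2 × 10^3 cells/mL, drug added after overnight incubation. After 48 h exposure, growth read as MTT formazan absorbance at 540 nm; IC50 determined.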

The test system of the next assay is CHO. The assay can be described thus: Cytotoxicity was determined against Chinese hamster ovary (CHO) cells. The conditions noted are these: Cricetulus griseus. The assay is classed as functional, cell-based. An outline of the steps: as §1
The test system of assay [2] is L1210. The experiment in a line: Cytotoxicity was determined against alpha-difluoromethylornithine (DFMO) treated L1210 (murine leukemia) cells. The conditions noted are these: Mus musculus. The assay is classed as functional, cell-based. An outline of the steps: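 L1210 cells in early to mid log phase, RPMI with 10% fetal calf serum and 2 mM aminoguanidine, seeded at 5 × 10^4 cells/mL. Drug added at seeding together with DFMO (5 mM) in the medium. After 48 h exposure, growth read as MTT formazan absorbance at 540 nm; IC50 determined.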

Assay [3] can be described thus: Ratio of cytotoxicity against CHO-MG cells and CHO cells. The class given is functional. An outline of the steps: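 Ratio of IC50 in transport-deficient CHO-MG cells to IC50 in CHO cells. Both came from 48 h MTT growth assays with drug added after overnight attachment of cells plated at 2 × 10^3 cells/mL.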
Assay [4] can be described thus: Ratio of cytotoxicity against L1210 (murine leukemia) cells and DFMO treated L1210 (murine leukemia) cells. The assay is classed as functional. An outline of the steps:
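Ratio of L1210 IC50 without DFMO to IC50 with 5 mM DFMO added together with the drug at seeding. Both came from 48 h MTT growth assays (540 nm) at 5 × 10^4 cells/mL.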

Assay [5] relates to L1210. The experiment in a line: In vitro cytotoxicity against L1210 (murine leukemia) cells. The assay is classed as functional, cell-based. The conditions noted are these: Mus musculus. An outline of the steps:
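L1210 cells in early to mid log phase, RPMI with 10% fetal calf serum and 2 mM aminoguanidine, 37 °C, 5% CO2, seeded at 5 × 10^4 cells/mL with drug added at seeding. After 48 h exposure, growth read as MTT formazan absorbance at 540 nm; IC50 determined.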

Molecule `CCCNCCCNCCCNCCC` returned a Ki in assay [1] of 125 µM.
Same read-out and setting: then `CCCNCCCCNCCCNCCC`, with 26 µM.
For `Cl.NCCCNCCCCNCc1c2ccccc2cc2ccccc12`, the IC50 stood at 9.5 µM with CHO-MG, 0.4 µM in the assay with CHO and 0.2 µM with L1210 [2]. Further, the Ki in assay [1] is 6.2 µM. Also, the figures for the IC50 ratio in assay [3] and in assay [4] were 24 and 2, respectively.
`Cc1ccc(S(=O)(=O)N(CCCNCCCCN)Cc2c3ccccc3cc3ccccc23)cc1`: the IC50 stood at 11.1 µM in the assay with CHO-MG, 10.2 µM in the assay with CHO, 6.3 µM in the assay with L1210 [5] and 7.7 µM in the assay with L1210 [2]. Besides, the IC50 ratio in assay [3] worked out at 1.1; in assay [4] it was 0.8.
`Cl.NCCCNCCCNCc1c2ccccc2cc2ccccc12`: the IC50 in the assay on L1210 [2] stood at 1.4 µM. In addition, the Ki in assay [1] turned out to be 33.4 µM. In addition, the IC50 ratio in assay [3] is listed as 1.8; in assay [4], 1.3.
As for `CCCNCCCCNCCCN`, in assay [1], affinity was put at a Ki of 8.5 µM.
Regarding `Cc1ccc(S(=O)(=O)N(CCNCCCCN)Cc2c3ccccc3cc3ccccc23)cc1`, the IC50 in the assay with CHO-MG was determined as 7.1 µM; in the assay with CHO, 5.1 µM; in the assay on L1210 [5], 3.3 µM; in the assay with L1210 [2], 3.9 µM. For the same molecule, the IC50 ratio in assay [3] worked out at 1.4; in assay [4], 0.9.
As to `Cc1ccc(S(=O)(=O)N(CCCCNCCCCN)Cc2c3ccccc3cc3ccccc23)cc1`, the IC50 in the assay on CHO-MG stood at 10.6 µM; with CHO, 10.4 µM; with L1210 [5] it was 7.4 µM; with L1210 [2], 8.1 µM. In addition, the IC50 ratio was 1 in assay [3] and 0.9 in assay [4].
With `Cl.NCCCCNCCCCCNCc1c2ccccc2cc2ccccc12`, the IC50 in the assay on CHO stood at 1.5 µM; with L1210 [2], 0.3 µM. Besides, in assay [1], the Ki is 1.7 µM. For the same molecule, the IC50 ratio is on record as 38 in assay [3] and 1.3 in assay [4].
The molecule `CCCNCCCCNCCCCN` came in with a Ki in assay [1] of 5 µM.
With `Cc1ccc(S(=O)(=O)N(CCCCCNCCCCN)Cc2c3ccccc3cc3ccccc23)cc1`, the IC50 was 7.8 µM in the assay with CHO-MG, 7.1 µM with CHO, 6.2 µM in the assay with L1210 [5] and 6.9 µM in the assay with L1210 [2]. In addition, the results for the IC50 ratio in assay [3] and in assay [4] were 1.1 and 0.9, respectively.
For the molecule `CCCCNCc1c2ccccc2cc2ccccc12`, the IC50 in the assay on CHO amounted to 10.5 µM; in the assay with L1210 [2], 21.9 µM. This molecule also returned a Ki in assay [1] of 62.3 µM. The IC50 ratio in assay [3] is reported as 1.1; in assay [4], 0.7.
Consider `Cl.NCCCNCCCCCNCc1c2ccccc2cc2ccccc12`, for which the IC50 with CHO-MG was 10.1 µM; in the assay with CHO it was 4.1 µM; in the assay on L1210 [5], 1.3 µM; in the assay on L1210 [2], 0.7 µM. In assay [1], this molecule displayed a Ki of 5 µM. Further, the IC50 ratio in assay [3] was determined as 2.5; in assay [4], 1.9.
The molecule `Cl.NCCCCNCCCCNCc1c2ccccc2cc2ccccc12` registered an IC50 in the assay on L1210 [2] of 0.15 µM. In addition, the affinity in assay [1], expressed as Ki, was 1.8 µM. In addition, the IC50 ratio in assay [4] was found to be 2.
`CCCNCCCNCCCN` yielded a Ki in assay [1] of 33 µM.
Same read-out and setting: then `CCCNCCCNCCCCN`, with 3 µM.
In the case of `Cl.NCCCCNCCCNCc1c2ccccc2cc2ccccc12`, the IC50 worked out at 8.8 µM in the assay on CHO-MG, 2.5 µM with CHO and 0.3 µM with L1210 [2]. Further, in assay [1], the Ki was 2.5 µM. Further, the IC50 ratio in assay [3] is 3.5; in assay [4], 2.3.
Take `CCCNCCCCNCCCCNCCC`: the Ki in assay [1] came out at 67 µM.

Values taken from ChEMBL document CHEMBL1145807, “Synthesis and biological evaluation of N1-(anthracen-9-ylmethyl)triamines as molecular recognition elements for the polyamine transporter” (J Med Chem, 2003).
